Data on two compounds can be found in ChEMBL document CHEMBL1649538 (2009).

What all share (assay type): functional
Assay [1] relates to Staphylococcus aureus. The experiment in a line: Antibacterial activity against methicillin-resistant Staphylococcus aureus by broth microdilution method. Background: Dilution methods test growth across graded concentrations, often in twofold steps.
The subject of assay [2] is Staphylococcus epidermidis. The experiment in a line: Antibacterial activity against slime-negative Staphylococcus epidermidis M7 after 24 hrs by CLSI method. To be noted: M7, 24 h.
Assay [3] deals with Staphylococcus epidermidis. The assay is described as follows: Antibacterial activity against slime-negative Staphylococcus epidermidis M7 assessed as inhibition of biofilm formation after 24 hrs by CLSI method. The method in brief: (§1)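 Modified Calgary pin-lid device. Inoculum of 7 log10 CFU/ml was prepared by direct colony suspension from 24-h TSA growth. Biofilm grew on pins for 24 h at 35°C on a rocking table in TSB with 1% glucose and 2% NaCl. Pins were rinsed three times in PBS and exposed 24 h at 35°C to serial antibiotic dilutions. MBIC is the last well without visible growth. Quadruplicate.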

Assay [4] has as its system Staphylococcus epidermidis. The assay is described as follows: Antibacterial activity against slime-negative Staphylococcus epidermidis M7 assessed as induction of biofilm eradication after 24 hrs by CLSI method. The gist of the method:
(§2)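 Pin-lid biofilms were grown 24 h at 35°C in TSB with 1% glucose and 2% NaCl (7 log10 CFU/ml start), rinsed in PBS, and exposed 24 h at 35°C to serial antibiotic dilutions. Pin bacteria were dispersed by sonication and vortexing. Counts were plated in duplicate on TSA (detection limit 2.4 CFU/ml) or read as turbidity at 570 nm. Quadruplicate.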

The test system of assay [5] is Staphylococcus epidermidis. The experiment in a line: Antibacterial activity against Staphylococcus epidermidis RP62A after 24 hrs by CLSI method.
Assay [6] deals with Staphylococcus epidermidis. The experiment in a line: Antibacterial activity against Staphylococcus epidermidis RP62A assessed as inhibition of biofilm formation after 24 hrs by CLSI method. The gist of the method:
as §1

The subject of assay [7] is Staphylococcus epidermidis. The assay is described as follows: Antibacterial activity against Staphylococcus epidermidis RP62A assessed as induction of biofilm eradication after 24 hrs by CLSI method. The gist of the method: as §2
Assay [8] has as its system Staphylococcus aureus. The assay is described as follows: Antibacterial activity against Staphylococcus aureus ATCC 35556 after 24 hrs by CLSI method. To be noted: ATCC 35556, 24 h. The method in brief:
(§3)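 Conventional MIC determined in duplicate following CLSI dilution guidelines, with cultures incubated at 35°C.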

The test system of assay [9] is Staphylococcus aureus. The assay is described as follows: Antibacterial activity against Staphylococcus aureus ATCC 35556 assessed as inhibition of biofilm formation after 24 hrs by CLSI method. The gist of the method: as §1
Assay [10] deals with Staphylococcus aureus. The experiment in a line: Antibacterial activity against Staphylococcus aureus ATCC 35556 assessed as induction of biofilm eradication after 24 hrs by CLSI method. The method in brief:
as §2

In assay [11] the test system is Enterococcus faecalis. The assay is described as follows: Antibacterial activity against Enterococcus faecalis ATCC 29212 after 24 hrs by CLSI method. The following applies: ATCC 29212, 24 h. The method in brief:
as §3

The subject of assay [12] is Enterococcus faecalis. The experiment in a line: Antibacterial activity against Enterococcus faecalis ATCC 29212 assessed as inhibition of biofilm formation after 24 hrs by CLSI method. The gist of the method: as §1
Assay [13] deals with Enterococcus faecalis. The experiment in a line: Antibacterial activity against Enterococcus faecalis ATCC 29212 assessed as induction of biofilm eradication after 24 hrs by CLSI method. The gist of the method: as §2
Assay [14] deals with Staphylococcus aureus. The assay is described as follows: Antibacterial activity against methicillin-susceptible Staphylococcus aureus L2 after 24 hrs by CLSI method. The following applies: L2, 24 h. The gist of the method: as §3
Assay [15] relates to Staphylococcus aureus. The experiment in a line: Antibacterial activity against methicillin-susceptible Staphylococcus aureus L2 assessed as inhibition of biofilm formation after 24 hrs by CLSI method. The method in brief: as §1
Assay [16] deals with Staphylococcus aureus. The assay is described as follows: Antibacterial activity against methicillin-susceptible Staphylococcus aureus L2 assessed as induction of biofilm eradication after 24 hrs by CLSI method. The method in brief: as §2
The subject of assay [17] is Staphylococcus aureus. The assay is described as follows: Antibacterial activity against methicillin-resistant Staphylococcus aureus L32 after 24 hrs by CLSI method. To be noted: L32, 24 h. The gist of the method:
as §3

Assay [18] deals with Staphylococcus aureus. The assay is described as follows: Antibacterial activity against methicillin-resistant Staphylococcus aureus L32 assessed as induction of biofilm eradication after 24 hrs by CLSI method. The method in brief: as §2
Assay [19] relates to Staphylococcus aureus. The experiment in a line: Antibacterial activity against methicillin-resistant Staphylococcus aureus L83 after 24 hrs by CLSI method. To be noted: L83, 24 h. The gist of the method: as §3
The subject of assay [20] is Staphylococcus aureus. The experiment in a line: Antibacterial activity against methicillin-resistant Staphylococcus aureus L32 assessed as inhibition of biofilm formation after 24 hrs by CLSI method. The method in brief:
as §1

The subject of assay [21] is Staphylococcus aureus. The experiment in a line: Antibacterial activity against methicillin-resistant Staphylococcus aureus L83 assessed as inhibition of biofilm formation after 24 hrs by CLSI method. The gist of the method:
as §1

Assay [22] deals with Staphylococcus aureus. The experiment in a line: Antibacterial activity against methicillin-resistant Staphylococcus aureus L83 assessed as induction of biofilm eradication after 24 hrs by CLSI method. The method in brief: as §2

In brackets after ≈: the same amount, converted by molar mass.

Broadly, the MIC is the smallest concentration in the dilution series that meets the test's criterion for growth inhibition. Lower therefore signals greater potency. As usually defined, the MBC is the lowest tested concentration that kills the bacteria rather than only halting them. Consider `CCCCCCCCCCNCCN[C@@]1(C)C[C@H](O[C@H]2[C@H](Oc3c4cc5cc3Oc3ccc(cc3Cl)[C@@H](O)[C@@H](NC(=O)[C@@H](CC(C)C)NC)C(=O)N[C@@H](CC(N)=O)C(=O)N[C@H]5C(=O)N[C@H]3C(=O)N[C@H](C(=O)N[C@H](C(=O)O)c5cc(O)c(CNCP(=O)(O)O)c(O)c5-c5cc3ccc5O)[C@H](O)c3ccc(c(Cl)c3)O4)O[C@H](CO)[C@@H](O)[C@@H]2O)O[C@@H](C)[C@H]1O` [TELAVANCIN], for which the MIC against Staphylococcus aureus [1] was 0.06 µg/mL (≈ 0.0342 µM); in assay [2], 0.125 µg/mL (≈ 0.0712 µM); in assay [5], 0.125 µg/mL (≈ 0.0712 µM); in the assay with Staphylococcus aureus [8], 0.06 µg/mL (≈ 0.0342 µM); against Enterococcus faecalis [11] it was 0.25 µg/mL (≈ 0.142 µM); against Staphylococcus aureus [14], 0.06 µg/mL (≈ 0.0342 µM). Besides, the minimum inhibitory concentration (MIC) in the assay on Staphylococcus aureus [17] turned out to be 0.03 µg/mL (≈ 0.0171 µM); with Staphylococcus aureus [19], 0.06 µg/mL (≈ 0.0342 µM). The MBC is 0.125 µg/mL (≈ 0.0712 µM) in assay [2]; 0.125 µg/mL (≈ 0.0712 µM) in assay [5]; 0.25 µg/mL (≈ 0.142 µM) in the assay on Staphylococcus aureus [8]; 1 µg/mL (≈ 0.57 µM) against Enterococcus faecalis [11]; 0.125 µg/mL (≈ 0.0712 µM) against Staphylococcus aureus [14]; 0.125 µg/mL (≈ 0.0712 µM) against Staphylococcus aureus [17]. In addition, the MBC with Staphylococcus aureus [19] came out at 0.125 µg/mL (≈ 0.0712 µM). Also, the MBIC in assay [3] stood at 0.5 µg/mL; in assay [6], 0.5 µg/mL; in the assay on Staphylococcus aureus [9], 0.25 µg/mL; in the assay on Enterococcus faecalis [12], 1 µg/mL; in the assay on Staphylococcus aureus [15], 1 µg/mL. The MBEC in assay [4] came out at 0.5 µg/mL; in assay [7], 1 µg/mL; with Staphylococcus aureus [10], 0.125 µg/mL; with Enterococcus faecalis [13], 1 µg/mL; in the assay with Staphylococcus aureus [16], 1 µg/mL; with Staphylococcus aureus [18], 2 µg/mL.

Consider `CN[C@H](CC(C)C)C(=O)N[C@H]1C(=O)N[C@@H](CC(N)=O)C(=O)N[C@H]2C(=O)N[C@H]3C(=O)N[C@H](C(=O)N[C@H](C(=O)O)c4cc(O)cc(O)c4-c4cc3ccc4O)[C@H](O)c3ccc(c(Cl)c3)Oc3cc2cc(c3O[C@@H]2O[C@H](CO)[C@@H](O)[C@H](O)[C@H]2O[C@H]2C[C@](C)(N)[C@H](O)[C@H](C)O2)Oc2ccc(cc2Cl)[C@H]1O` [VANCOMYCIN], for which the MBIC in [3] worked out at 8 µg/mL; in assay [6], 4 µg/mL; in the assay on Staphylococcus aureus [9] it was 16 µg/mL; in the assay on Enterococcus faecalis [12], 16 µg/mL; in the assay on Staphylococcus aureus [15] it was 16 µg/mL; in the assay with Staphylococcus aureus [20], 8 µg/mL. In addition, the MBIC in the assay with Staphylococcus aureus [21] was 4 µg/mL. The MBEC in [4] was 2 µg/mL; in assay [7], 4 µg/mL; with Staphylococcus aureus [10], >256 µg/mL; with Enterococcus faecalis [13], >256 µg/mL; in the assay on Staphylococcus aureus [16], >256 µg/mL; in the assay on Staphylococcus aureus [18] it was >256 µg/mL. Also, in the assay on Staphylococcus aureus [22], the MBEC is >256 µg/mL. Besides, the MBC stood at 2 µg/mL (≈ 1.38 µM) in assay [5]; 2 µg/mL (≈ 1.38 µM) against Staphylococcus aureus [8]; 16 µg/mL (≈ 11 µM) with Enterococcus faecalis [11]; 2 µg/mL (≈ 1.38 µM) in the assay on Staphylococcus aureus [14]; 2 µg/mL (≈ 1.38 µM) against Staphylococcus aureus [17]; 2 µg/mL (≈ 1.38 µM) in the assay on Staphylococcus aureus [19]. This compound showed an MIC in the assay with Enterococcus faecalis [11] of 2 µg/mL (≈ 1.38 µM).
